RGS4 block = human RGS4 inhibition. P49798. HEK293 M3R/RGS4 inducible, Fluo-4 calcium flux; hits give high values; triggered by carbachol at its EC20. B-score at 10 µM. 310,000 tested, 0.45% active. AID 463165;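 active = B-score, a plate-corrected calcium signal, over three deviations above library mean, with baseline fluorescence within five deviations of library mean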;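 note: RGS4 expression induced by doxycycline in cells with stable M3 receptor; B-score is computed from the integrated fluorescence ratio over baseline after carbachol; higher B-score means a larger calcium signal and so more RGS4 inhibition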
Target sequence (P49798 whole entry, looked up): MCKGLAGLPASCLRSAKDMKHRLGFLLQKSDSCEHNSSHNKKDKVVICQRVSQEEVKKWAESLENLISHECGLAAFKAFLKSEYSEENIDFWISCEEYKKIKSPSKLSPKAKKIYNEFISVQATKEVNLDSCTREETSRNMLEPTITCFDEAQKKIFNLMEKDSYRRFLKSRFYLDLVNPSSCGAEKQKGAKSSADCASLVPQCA
RGS4 pot = RGS4 potentiation or activation; 310,000 tested, 0.92% active; HEK293 M3R/inducible RGS4, carbachol calcium flux Fluo4; hits give low values; B-score at 10 µM;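 active = B-score of the integrated calcium signal more than 4 SD below the library mean, with starting fluorescence not abnormally high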;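 note: negative B-score means reduced calcium response which marks RGS4 activation or potentiation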
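test system = HEK293 cells with stable M3R and inducible RGS4 | schedule = recording 10 s baseline at 1 Hz, 100 s post-agonist | technique = Fluo4-AM (2 µM) calcium-flux fluorescence, kinetic read | measure = Agonist-evoked peak-minus-minimum fluorescence over baseline, integrated ratio, B score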
PHOSPHO1 inh = PHOSPHO1 (human) inhibition; recombinant PHOSPHO1, absorbance phosphatase assay; inhibition, % at 13.3 µM; 290,000 tested, 1.1% active; in the data active = inhibition above about 60%
Target sequence (Q8TCT1 whole entry, looked up): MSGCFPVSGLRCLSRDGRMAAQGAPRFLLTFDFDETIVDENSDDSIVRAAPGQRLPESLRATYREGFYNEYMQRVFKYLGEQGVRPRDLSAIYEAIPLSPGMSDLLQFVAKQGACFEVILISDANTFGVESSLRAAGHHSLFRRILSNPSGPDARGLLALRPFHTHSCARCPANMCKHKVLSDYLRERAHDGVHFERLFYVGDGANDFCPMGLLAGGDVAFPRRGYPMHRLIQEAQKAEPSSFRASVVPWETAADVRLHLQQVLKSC
MrgX1 allo act = allosterically activates human MrgX1 receptor signaling | Q96LB2 | MrgX1-HEK293, Fluo-4 calcium flux, FDSS; hits give high values | B-score at 10 µM | 310,000 tested, 0.63% active | AID 588675;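 active = plate-corrected calcium response at least 3 library SD above typical, normal starting fluorescence, not activating the receptor alone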;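 note: compound read alongside a low EC10 to EC30 dose of BAM8-22 agonist; peak minus trough fluorescence over baseline measured at the second addition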
MrgX1 ag = human MrgX1 receptor agonism, primary screen. Q96LB2. MrgX1-HEK293 cells, Fluo-4 calcium fluorescence, agonist mode; hits give high values. B-score at 10 µM. 310,000 tested, 0.44% active;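 active = calcium response B-score plate-corrected fluorescence ratio at least 3 library SD, with starting fluorescence B-score inside 5 SD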
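Material: HEK293 cells stably expressing human MrgX1 receptor | Quantity: 15,000 cells per well | Times: Cells plated overnight, dye loaded 0.5 h 37 °C, 0.5 h room temperature | Measured by: Kinetic Fluo-4 NW fluorescence of intracellular calcium | Control set: Positive and negative controls per plate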
MrgX1 antag = human MrgX1 receptor antagonism, primary screen | B-score at 10 µM | Q96LB2 | MRGX1-HEK293 calcium flux, Fluo-4, BAM8-22 antagonism; hits give low values | 310,000 tested, 1.3% active;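 active = calcium-response B-score plate-corrected more than 3 library SD below zero, starting fluorescence within 5 deviations, no agonist response on first addition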;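 note: peak minus trough fluorescence over baseline after final BAM8-22 challenge near maximal dose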
RGS4 block valid = validation of RGS4 inhibitors | shares compounds with RGS4 block | HEK293 M3R/RGS4, carbachol calcium Fluo-4 fluorescence; carbachol added at its EC20; 0 = buffer wells, 100 = carbachol control | calcium response, % at 10 µM | 1,700 tested, 65% active | AID 492999;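 active = duplicate-averaged calcium response above the buffer-only control mean plus 5 SD of those controls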;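 note: integrated fluorescence ratio F max minus min over baseline F0; higher response in RGS4-induced cells means RGS4 inhibition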
M3R Ca ctr = checks RGS4 inhibitor effects in non-induced HEK293 M3R cells; shares compounds with RGS4 block; carbachol calcium Fluo-4; submaximal (EC20) carbachol stimulus; buffer wells 0%, carbachol control wells 100%; activity (percent), % at 10 µM; 1,900 tested, 20% active; AID 493000; call rule not given here;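 note: RGS4 induction absent so cells express M3R without RGS4; higher means more calcium signal and flags a non-specific hit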
RGS4 inh ctr2 = second RGS4 inhibitor counter-screen in uninduced cells lacking carbachol; shares compounds with RGS4 block; HEK293 M3R/RGS4 non-induced, Fluo-4 calcium, no carbachol; normalised: buffer wells 0%, carbachol wells 100%; calcium response (agonist-mode artifact), % at 10 µM; 1,900 tested, 22% active; AID 493001;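 active = duplicate-averaged calcium rise in uninduced cells above buffer wells' mean plus 5 SD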
An asterisk follows results filed as active. A selection: hits, their analogues and other compounds. The true share with any hit is near 4.5%.

CC1=NN(c2ccccc2)C(=O)/C1=C/c1cccs1 was read as RGS4 block inactive, RGS4 pot inactive, PHOSPHO1 inh -7, MrgX1 allo act inactive, MrgX1 ag inactive and MrgX1 antag inactive.
Screening Cc1ccc(-c2cc(-c3ccccc3)c(C#N)c(N)n2)o1 returned RGS4 block 7.7*, RGS4 pot inactive, PHOSPHO1 inh 32, MrgX1 allo act inactive, MrgX1 ag inactive, MrgX1 antag inactive, RGS4 block valid 5.5%*, M3R Ca ctr inactive and RGS4 inh ctr2 inactive.
For OC(CNCC(c1ccc(Cl)cc1Cl)c1c[nH]c2ccccc12)c1ccccc1 (stereo not drawn) the results were RGS4 block 4.9*, RGS4 pot inactive, PHOSPHO1 inh 42, MrgX1 allo act inactive, MrgX1 ag inactive, MrgX1 antag inactive, RGS4 block valid 17%*, M3R Ca ctr inactive and RGS4 inh ctr2 14%*.
For O=C(CC1C(=O)NCCN1C(=O)Nc1ccccc1)Nc1cc(Cl)cc(Cl)c1 (stereo not drawn) the results were RGS4 block 6.1*, RGS4 pot inactive, PHOSPHO1 inh 31, MrgX1 allo act inactive, MrgX1 ag inactive, MrgX1 antag inactive, RGS4 block valid 23%*, M3R Ca ctr inactive and RGS4 inh ctr2 inactive.
`CC1CCCCN1C(=O)CSc1nc(C2CC2)nc2ccccc12` (stereo not drawn) gave RGS4 block inactive, RGS4 pot inactive, PHOSPHO1 inh 36, MrgX1 allo act inactive, MrgX1 ag inactive and MrgX1 antag inactive.
Cc1nn(CC(=O)NCCc2cccs2)c(=O)c2nn(-c3ccccc3)c(C)c12 was read as RGS4 block inactive, RGS4 pot inactive, PHOSPHO1 inh 13, MrgX1 allo act inactive, MrgX1 ag inactive, MrgX1 antag inactive, M3R Ca ctr inactive and RGS4 inh ctr2 35%*.
`Cc1ccc(-n2nc3c(=O)n(CC(=O)NCc4cccs4)nc(C)c3c2C)cc1` gave RGS4 block 4.9*, RGS4 pot inactive, PHOSPHO1 inh 32, MrgX1 allo act inactive, MrgX1 ag inactive, MrgX1 antag inactive, RGS4 block valid inactive, M3R Ca ctr inactive and RGS4 inh ctr2 inactive.
O=C(COc1ccc(C(=O)NCC2CCCO2)cc1)Nc1cccc(C(F)(F)F)c1 (stereo not drawn) was read as RGS4 block inactive, RGS4 pot inactive, MrgX1 allo act inactive, MrgX1 ag inactive and MrgX1 antag inactive.
`O=C(NCC1CCCN1S(=O)(=O)c1cccs1)C(=O)Nc1ccccc1` (stereo not drawn) gave RGS4 block inactive, RGS4 pot inactive, MrgX1 allo act inactive, MrgX1 ag inactive and MrgX1 antag inactive.
Cc1ccc(OCC(=O)NNC(=O)c2ccco2)c(C)c1 was read as RGS4 block 30*, RGS4 pot inactive, MrgX1 allo act inactive, MrgX1 ag inactive, MrgX1 antag inactive, RGS4 block valid inactive, M3R Ca ctr inactive and RGS4 inh ctr2 inactive.
O=C(CC1C(=O)NCCN1C(=O)Nc1ccc(F)cc1)Nc1ccc(F)cc1 (stereo not drawn) was read as RGS4 block inactive, RGS4 pot inactive, PHOSPHO1 inh 36, MrgX1 allo act inactive, MrgX1 ag inactive, MrgX1 antag inactive, M3R Ca ctr inactive and RGS4 inh ctr2 inactive.
`O=C(Cc1cccs1)N1CCC(c2nc3c(nnn3Cc3ccc(F)cc3)c(=O)[nH]2)CC1` gave RGS4 block inactive, RGS4 pot inactive, PHOSPHO1 inh 14, MrgX1 allo act inactive, MrgX1 ag inactive, MrgX1 antag inactive, RGS4 block valid inactive, M3R Ca ctr inactive and RGS4 inh ctr2 inactive.
CCCCc1nc2n[nH]c(N)c2c2c1CSC(C)(C)C2 was read as RGS4 block 4.7*, RGS4 pot inactive, PHOSPHO1 inh 5, MrgX1 allo act inactive, MrgX1 ag inactive, MrgX1 antag inactive, RGS4 block valid inactive, M3R Ca ctr inactive and RGS4 inh ctr2 inactive.
For O=C(Nc1cc(C(F)(F)F)ccc1N1CCOCC1)c1ccc(F)cc1 the results were RGS4 block inactive, RGS4 pot inactive, PHOSPHO1 inh -4, MrgX1 allo act inactive, MrgX1 ag inactive and MrgX1 antag inactive.
Screening O=C(CSc1ncn(-c2ccccc2)n1)Nc1ccc(Br)cn1 returned RGS4 block inactive, RGS4 pot inactive, PHOSPHO1 inh 25, MrgX1 allo act inactive, MrgX1 ag inactive and MrgX1 antag inactive.
Screening Cc1cc(Oc2cc(N)cc([N+](=O)[O-])c2)ccc1Cl returned RGS4 block inactive, RGS4 pot inactive, PHOSPHO1 inh -17, MrgX1 allo act inactive, MrgX1 ag inactive and MrgX1 antag inactive.
Screening C/C(=N\N=C1\NC(=O)C(CC(=O)Nc2ccc(C)c(Cl)c2)S1)C(C)C (stereo not drawn) returned RGS4 block inactive, RGS4 pot inactive, PHOSPHO1 inh 0, MrgX1 allo act inactive, MrgX1 ag inactive, MrgX1 antag inactive, M3R Ca ctr 30%* and RGS4 inh ctr2 inactive.
`Cc1cc(C(=O)CSc2nnc(-c3cccnc3)n2-c2ccccc2F)c(C)n1CC1CCCO1` (stereo not drawn) gave RGS4 block inactive, RGS4 pot inactive, PHOSPHO1 inh 53, MrgX1 allo act inactive, MrgX1 ag inactive and MrgX1 antag inactive.
For Cc1noc(NS(=O)(=O)c2ccc(N/C=C/C(=O)c3ccncc3)cc2)c1C the results were RGS4 block inactive, RGS4 pot inactive, PHOSPHO1 inh 6, MrgX1 allo act inactive, MrgX1 ag inactive, MrgX1 antag inactive, RGS4 block valid inactive, M3R Ca ctr inactive and RGS4 inh ctr2 inactive.
Screening Cc1c(Cl)cccc1NC(=O)Cn1cccc1 returned RGS4 block inactive, RGS4 pot inactive, PHOSPHO1 inh -4, MrgX1 allo act inactive, MrgX1 ag inactive and MrgX1 antag inactive.
Screening c1cn2c(NC3CCCCC3)c(-c3ccc(SC4CCCCC4)cc3)nc2cn1 returned RGS4 block inactive, RGS4 pot inactive, MrgX1 allo act inactive, MrgX1 ag inactive and MrgX1 antag inactive.
